Measurements as given in ChEMBL document CHEMBL1142963, “Novel sigma receptor ligands: synthesis and biological profile” (J Med Chem, 2007).
Calls of active or inactive are those of the source. The calls are words filed in the database; no cut-off is given here.

What was measured:
D(1A) dopamine receptor = D(1A) dopamine receptor (Rattus norvegicus, UniProt P18901); test: Displacement of [3H]SCH-23390 from rat striatum dopamine D1 receptor
How it was run: (§1)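 Rat brain tissue by target: striatum for D1, D2 and DAT; olfactory tubercle for D3; cortex for muscarinic, 5-HT3, 5-HT2A, α1, α2, H1, NMDA and SERT; guinea pig cortex for 5-HT4. Inhibitors at seven to nine concentrations. After incubation, samples were filtered on glass fibre filters, washed three times with ice-cold buffer and counted by liquid scintillation. Ki values were derived by curve fitting.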

[1] = biological target: 5-hydroxytryptamine receptor 4 (Cavia porcellus, UniProt O70528); test: Displacement of [3H][…] from guinea pig cortex 5HT4 receptor; how it was run: as §1
[2] = biological target: T1, Adrenergic receptor alpha-2 (Rattus norvegicus, UniProt P22086+P19328+P22909); test: Displacement of 3H]RX821002 from rat cortex adrenergic alpha-2 receptor; how it was run: as §1
T1 sequence (P22086 whole entry): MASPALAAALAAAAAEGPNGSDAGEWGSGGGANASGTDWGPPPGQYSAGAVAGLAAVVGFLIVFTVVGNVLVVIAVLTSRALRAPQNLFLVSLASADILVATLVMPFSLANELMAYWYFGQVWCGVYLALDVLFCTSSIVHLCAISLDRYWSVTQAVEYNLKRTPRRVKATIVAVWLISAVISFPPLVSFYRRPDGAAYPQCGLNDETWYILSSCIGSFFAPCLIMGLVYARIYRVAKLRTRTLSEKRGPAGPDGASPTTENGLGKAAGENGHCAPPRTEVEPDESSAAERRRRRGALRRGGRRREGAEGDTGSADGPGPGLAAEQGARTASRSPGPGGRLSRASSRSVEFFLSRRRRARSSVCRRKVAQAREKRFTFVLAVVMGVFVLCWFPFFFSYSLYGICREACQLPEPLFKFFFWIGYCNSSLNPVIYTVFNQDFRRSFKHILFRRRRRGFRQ
T1 sequence (P19328 whole entry): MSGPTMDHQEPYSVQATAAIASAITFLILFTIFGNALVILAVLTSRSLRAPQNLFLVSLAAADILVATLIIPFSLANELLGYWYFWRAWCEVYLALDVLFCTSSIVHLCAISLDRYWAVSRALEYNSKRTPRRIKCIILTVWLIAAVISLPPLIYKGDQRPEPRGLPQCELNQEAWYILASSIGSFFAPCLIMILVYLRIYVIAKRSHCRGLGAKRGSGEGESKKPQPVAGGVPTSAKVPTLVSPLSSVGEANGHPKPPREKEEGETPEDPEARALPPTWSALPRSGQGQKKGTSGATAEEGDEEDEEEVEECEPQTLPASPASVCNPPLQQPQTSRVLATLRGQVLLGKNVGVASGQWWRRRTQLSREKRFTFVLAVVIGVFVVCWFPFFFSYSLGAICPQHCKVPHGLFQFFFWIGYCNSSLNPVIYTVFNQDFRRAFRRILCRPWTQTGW
T1 sequence (P22909 whole entry): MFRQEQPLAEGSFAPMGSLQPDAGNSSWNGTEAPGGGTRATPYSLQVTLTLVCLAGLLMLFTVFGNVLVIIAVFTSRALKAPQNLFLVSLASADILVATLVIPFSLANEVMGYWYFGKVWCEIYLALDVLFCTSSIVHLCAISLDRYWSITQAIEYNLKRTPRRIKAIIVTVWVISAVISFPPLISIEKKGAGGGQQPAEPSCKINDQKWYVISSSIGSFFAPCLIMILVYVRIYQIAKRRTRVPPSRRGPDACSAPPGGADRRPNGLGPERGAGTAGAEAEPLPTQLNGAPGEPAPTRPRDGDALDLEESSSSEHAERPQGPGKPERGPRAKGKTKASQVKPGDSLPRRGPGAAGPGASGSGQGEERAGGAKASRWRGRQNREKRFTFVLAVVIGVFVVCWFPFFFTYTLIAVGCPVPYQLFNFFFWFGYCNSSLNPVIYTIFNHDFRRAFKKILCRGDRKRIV

[3] = biological target: T2, 5-hydroxytryptamine receptor 3A (Rattus norvegicus, UniProt P35563); test: Displacement of [3H]LY278584 from rat cortex 5HT3 receptor; how it was run: as §1
T2 sequence (P35563 whole entry): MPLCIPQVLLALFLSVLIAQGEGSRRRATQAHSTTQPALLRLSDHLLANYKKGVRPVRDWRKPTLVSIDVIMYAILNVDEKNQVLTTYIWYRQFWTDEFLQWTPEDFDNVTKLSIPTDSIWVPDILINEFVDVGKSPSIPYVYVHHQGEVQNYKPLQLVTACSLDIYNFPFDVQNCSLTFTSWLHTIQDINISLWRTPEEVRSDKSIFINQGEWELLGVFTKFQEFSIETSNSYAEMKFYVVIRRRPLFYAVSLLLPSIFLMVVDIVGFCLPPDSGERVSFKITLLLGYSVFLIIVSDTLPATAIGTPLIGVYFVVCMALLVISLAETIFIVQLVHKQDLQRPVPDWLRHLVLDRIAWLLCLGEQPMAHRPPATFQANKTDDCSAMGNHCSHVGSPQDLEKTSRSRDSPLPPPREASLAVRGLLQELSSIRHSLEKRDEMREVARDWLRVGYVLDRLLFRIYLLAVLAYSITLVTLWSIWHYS

D(3) dopamine receptor = D(3) dopamine receptor (Rattus norvegicus, UniProt P19020); test: Displacement of [3H]7OH-DPAT from rat olfactory tubercle dopamine D3 receptor; assay type: tissue-based; how it was run: as §1
[4] = biological target: Sodium-dependent dopamine transporter (Rattus norvegicus, UniProt P23977); test: Displacement of [3H]WIN-35428 from rat striatum DAT; how it was run: as §1
Rattus norvegicus [5] = organism: Rattus norvegicus; test: Increase in TG-2 expression in albino Wistar rat primary astroglial cells at 25 uM after 24 hrs; assay type: functional
How it was run: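 Primary Wistar rat astrocytes at 14 DIV were exposed to ligand 25 µM for 24 h. Densitometric percentage of TG-2 versus untreated control; HUVEC extract as positive control. Mean ± SD of four experiments.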

[6] = biological target: 5-hydroxytryptamine receptor 2A (Rattus norvegicus, UniProt P14842); test: Displacement of [3H]ketanserin from rat cortex 5HT2A receptor; how it was run: as §1
[7] = Displacement of [3H]MK-801 from rat cortex NMDA channel; how it was run: as §1
[8] = Displacement of [3H]DTG rom guinea pig brain sigma 2 receptor; design: species or system Cavia porcellus
Rattus norvegicus [9] = organism: Rattus norvegicus; test: Increase of caspase 3 cleavage in albino Wistar rat primary astroglial cells at 25 uM after 24 hrs relative to control; assay type: functional
How it was run: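 Primary astrocytes from 1–2-day-old Wistar rat brains were grown 14 DIV, then exposed to ligand 25 µM for 24 h. Cells were lysed and sonicated, and 30 µg protein was run on 10% SDS-PAGE. Mean ± SD of four experiments; t test.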

D(2) dopamine receptor = D(2) dopamine receptor (Rattus norvegicus, UniProt P61169); test: Displacement of [3H]spiperone from rat striatum dopamine D2 receptor; how it was run: as §1
[10] = biological target: Muscarinic acetylcholine receptor; test: Displacement of [3H]QNB from rat cortex muscarinic receptor; how it was run: as §1
[11] = biological target: Sigma non-opioid intracellular receptor 1 (Cavia porcellus, UniProt Q60492); test: Displacement of [3H](+)-pentazocine from guinea pig brain sigma 1 receptor
Glutamate NMDA receptor = test: Displacement of [3H]CGP-39653 from rat cortex NMDA receptor; how it was run: as §1

Sodium-dependent dopamine transporter, sequence (P23977 whole entry): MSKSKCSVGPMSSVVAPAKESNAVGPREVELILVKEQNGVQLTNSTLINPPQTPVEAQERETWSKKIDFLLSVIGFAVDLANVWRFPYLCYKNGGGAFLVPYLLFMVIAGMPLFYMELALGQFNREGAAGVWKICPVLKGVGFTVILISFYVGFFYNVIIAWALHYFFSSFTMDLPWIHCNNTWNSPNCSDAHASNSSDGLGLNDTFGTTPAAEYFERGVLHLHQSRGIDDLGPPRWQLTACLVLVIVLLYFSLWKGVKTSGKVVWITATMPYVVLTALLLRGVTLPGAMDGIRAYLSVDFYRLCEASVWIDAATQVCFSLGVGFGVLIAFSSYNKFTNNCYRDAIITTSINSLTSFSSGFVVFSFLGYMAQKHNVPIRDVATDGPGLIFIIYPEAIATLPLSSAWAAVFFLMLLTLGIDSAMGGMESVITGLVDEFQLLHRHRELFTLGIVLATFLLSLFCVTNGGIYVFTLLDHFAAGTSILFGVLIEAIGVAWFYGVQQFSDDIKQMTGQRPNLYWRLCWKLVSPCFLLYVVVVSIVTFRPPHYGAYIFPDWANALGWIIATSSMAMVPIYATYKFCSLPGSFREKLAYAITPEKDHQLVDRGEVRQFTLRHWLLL
D(3) dopamine receptor, sequence (P19020 whole entry): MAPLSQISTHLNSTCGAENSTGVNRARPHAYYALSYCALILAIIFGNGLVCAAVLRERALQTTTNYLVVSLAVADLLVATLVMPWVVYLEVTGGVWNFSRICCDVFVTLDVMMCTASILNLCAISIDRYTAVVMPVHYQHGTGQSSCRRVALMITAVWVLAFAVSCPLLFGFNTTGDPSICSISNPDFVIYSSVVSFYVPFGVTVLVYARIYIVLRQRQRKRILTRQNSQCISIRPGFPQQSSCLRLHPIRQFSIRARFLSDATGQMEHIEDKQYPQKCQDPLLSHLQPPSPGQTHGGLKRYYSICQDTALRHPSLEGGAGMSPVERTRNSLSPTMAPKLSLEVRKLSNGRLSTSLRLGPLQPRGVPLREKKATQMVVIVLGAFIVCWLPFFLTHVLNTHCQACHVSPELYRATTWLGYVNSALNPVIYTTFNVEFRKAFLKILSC
D(2) dopamine receptor, sequence (P61169 whole entry): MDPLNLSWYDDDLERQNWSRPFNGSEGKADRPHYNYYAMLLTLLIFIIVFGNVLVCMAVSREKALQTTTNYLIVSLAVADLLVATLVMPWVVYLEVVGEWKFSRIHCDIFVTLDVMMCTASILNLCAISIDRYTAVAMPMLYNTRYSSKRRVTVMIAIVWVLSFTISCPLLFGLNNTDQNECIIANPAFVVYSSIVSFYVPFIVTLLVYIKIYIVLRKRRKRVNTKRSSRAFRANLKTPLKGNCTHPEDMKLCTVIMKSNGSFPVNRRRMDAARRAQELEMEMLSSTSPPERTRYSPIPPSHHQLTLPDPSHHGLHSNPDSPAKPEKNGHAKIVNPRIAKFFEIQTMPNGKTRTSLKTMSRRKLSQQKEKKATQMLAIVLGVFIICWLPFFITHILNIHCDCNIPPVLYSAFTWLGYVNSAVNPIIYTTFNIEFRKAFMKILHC
5-hydroxytryptamine receptor 2A, sequence (P14842 whole entry): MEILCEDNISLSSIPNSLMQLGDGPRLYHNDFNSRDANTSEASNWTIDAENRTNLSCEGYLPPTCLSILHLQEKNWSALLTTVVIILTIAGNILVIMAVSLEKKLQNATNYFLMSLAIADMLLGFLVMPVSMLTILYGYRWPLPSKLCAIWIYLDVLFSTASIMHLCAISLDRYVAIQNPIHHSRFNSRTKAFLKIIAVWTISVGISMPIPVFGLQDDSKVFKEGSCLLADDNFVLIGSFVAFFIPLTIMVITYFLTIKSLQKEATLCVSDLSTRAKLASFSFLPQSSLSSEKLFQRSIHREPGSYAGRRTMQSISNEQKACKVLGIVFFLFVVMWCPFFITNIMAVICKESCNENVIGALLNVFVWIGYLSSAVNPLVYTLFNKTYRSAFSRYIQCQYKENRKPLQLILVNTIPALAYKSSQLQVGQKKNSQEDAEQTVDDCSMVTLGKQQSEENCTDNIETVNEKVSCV
D(1A) dopamine receptor, sequence (P18901 whole entry): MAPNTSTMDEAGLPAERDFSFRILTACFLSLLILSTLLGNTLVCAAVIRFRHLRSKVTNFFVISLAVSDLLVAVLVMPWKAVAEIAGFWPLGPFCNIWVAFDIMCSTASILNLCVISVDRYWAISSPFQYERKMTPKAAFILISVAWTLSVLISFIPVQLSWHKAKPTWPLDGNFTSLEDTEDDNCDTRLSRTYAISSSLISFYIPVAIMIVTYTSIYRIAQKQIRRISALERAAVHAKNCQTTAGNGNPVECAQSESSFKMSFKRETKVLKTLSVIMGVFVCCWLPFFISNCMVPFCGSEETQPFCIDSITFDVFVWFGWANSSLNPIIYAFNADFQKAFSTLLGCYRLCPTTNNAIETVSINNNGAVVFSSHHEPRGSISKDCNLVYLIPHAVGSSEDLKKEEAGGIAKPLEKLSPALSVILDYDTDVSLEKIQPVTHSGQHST
Sigma non-opioid intracellular receptor 1, sequence (Q60492 whole entry): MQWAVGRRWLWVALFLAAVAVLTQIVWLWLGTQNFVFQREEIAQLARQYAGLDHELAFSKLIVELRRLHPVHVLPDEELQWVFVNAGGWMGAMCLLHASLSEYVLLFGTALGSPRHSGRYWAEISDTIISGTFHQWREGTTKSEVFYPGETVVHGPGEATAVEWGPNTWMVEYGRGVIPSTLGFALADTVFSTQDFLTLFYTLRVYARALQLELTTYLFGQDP
5-hydroxytryptamine receptor 4, sequence (O70528 whole entry): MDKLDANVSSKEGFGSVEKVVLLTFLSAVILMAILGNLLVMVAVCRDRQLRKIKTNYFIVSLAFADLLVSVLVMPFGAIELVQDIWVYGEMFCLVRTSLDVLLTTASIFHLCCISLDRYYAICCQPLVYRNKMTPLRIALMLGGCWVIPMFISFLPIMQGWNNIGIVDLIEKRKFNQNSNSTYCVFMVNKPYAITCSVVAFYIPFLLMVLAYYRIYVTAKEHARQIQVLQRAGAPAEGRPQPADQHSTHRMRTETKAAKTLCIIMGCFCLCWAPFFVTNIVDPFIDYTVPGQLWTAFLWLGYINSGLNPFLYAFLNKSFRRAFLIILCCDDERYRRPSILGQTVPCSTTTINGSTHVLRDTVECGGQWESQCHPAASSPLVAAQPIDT

COC(=O)C1(c2ccc(C)cc2)CC1CN1CCC(O)(c2ccccc2)CC1 (stereo not given)
Ki (D(1A) dopamine receptor): > 10 µM | Ki [1]: > 10 µM | Ki [2]: 9.414 µM | Ki [3]: > 10 µM | Ki (D(3) dopamine receptor): 4.9 µM | Ki [4]: > 10 µM | Activity (Rattus norvegicus [5]): Active | Ki [6]: 3.15 µM | Ki [7]: > 10 µM | Ki [8]: 50.8 nM | Activity (Rattus norvegicus [9]): Active | Ki (D(2) dopamine receptor): 1280 nM | Ki [10]: > 10 µM | Ki [11]: 1.5 nM | Ki (Glutamate NMDA receptor): > 10 µM
